# NR2E3 ag-1 – inhibitors of NR2E3-RetCOR corepressor binding, primary screen, NR2E3 agonist project, biochemical, TR-FRET, GST-NR2E3, biotin-RetCOR; inhibition of corepressor binding, % at 4.78 µM; hit rate 0.12% among 320,000; 1536-well; AID 2300, 2010; Photoreceptor-specific nuclear receptor (Homo sapiens), Q9Y5X4;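 active means percent inhibition above the cutoff of mean plus 3 SD of all tested compounds, set per screening campaign, cut at about 20% in these data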;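 further: 0% = DMSO wells and 100% = biotin wells as full block of FRET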
# Target sequence (Q9Y5X4 whole entry, looked up): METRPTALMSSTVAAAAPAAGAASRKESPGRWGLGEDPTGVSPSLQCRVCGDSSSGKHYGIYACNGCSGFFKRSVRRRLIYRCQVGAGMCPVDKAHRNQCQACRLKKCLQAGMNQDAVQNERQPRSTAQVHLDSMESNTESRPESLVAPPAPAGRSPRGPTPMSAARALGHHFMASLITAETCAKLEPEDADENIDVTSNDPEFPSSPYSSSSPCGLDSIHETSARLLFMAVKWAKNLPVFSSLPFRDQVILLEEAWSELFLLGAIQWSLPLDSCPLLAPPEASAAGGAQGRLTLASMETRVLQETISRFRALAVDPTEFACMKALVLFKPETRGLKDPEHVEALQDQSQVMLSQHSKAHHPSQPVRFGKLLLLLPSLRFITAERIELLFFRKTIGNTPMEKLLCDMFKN
#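 System: GST-tagged NR2E3 plus biotinylated RetCOR corepressor; Amount: 1.35 nM GST-tagged NR2E3 final; Dosing: single nominal compound dose of 4.8 µM; Schedule: 5 h incubation at 4 °C; Technique: TR-FRET with europium anti-GST and streptavidin-D2, 340 nm excitation; Controls: biotin wells as high control, 0.6% DMSO wells as low control.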
# 697 NFkB inh – inhibitors of PMA/ionomycin-induced NF-kB reporter, 697 cells, primary screen, B-cell NF-kB inhibitor project, cell-based, luminescence, uHTS | 697 B-cell NF-kB luciferase reporter, 16 h | inhibition, % at 4 µM | hit rate 0.33% among 330,000 | AID 435022, 2010; in the data active means inhibition above about 35%
# FGF22 binding – binders of human FGF22 protein, primary screen, FGF22 synaptogenesis inhibitor project, biophysical, thermal shift, single point; recombinant FGF22 thermal shift, SYPRO orange fluorescence; percent of sucrose octasulfate shift, DMSO zero; hit rate 1.5% among 340,000; activity (Tm shift, normalised), % at 9.99 µM; AID 651658, 2012; Fibroblast growth factor 22 (Homo sapiens), Q9HCT0;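 active means mean Tm shift, scaled 0 neutral to 100 positive control, at about 1.3% or above, every replicate too, limit read from the data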
# Target sequence (Q9HCT0 whole entry, looked up): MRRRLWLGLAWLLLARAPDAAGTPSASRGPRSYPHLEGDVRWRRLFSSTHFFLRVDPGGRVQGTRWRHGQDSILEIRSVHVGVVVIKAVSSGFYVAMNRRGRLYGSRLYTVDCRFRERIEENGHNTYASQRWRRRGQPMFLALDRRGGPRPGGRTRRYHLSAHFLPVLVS
# Jurkat NFkB inh – inhibitors of induced NF-kB luciferase reporter, primary screen, TCR NF-kB activation inhibitor project, cell-based, luminescence, uHTS | Jurkat, PMA/ionomycin-induced NF-kB luciferase reporter | hit rate 0.53% among 330,000 | inhibition, % at 4 µM; in the data active means inhibition above about 50%
# miR-122 sensor – miR-122 Renilla sensor signal increase in Huh7, primary screen, miR-122 inhibitor project, cell-based, single point, plate reader | Huh7 miR-122 Renilla luciferase sensor, 48 h; neutral wells = 0, positive control = 100 | activation (reporter increase), % at 12.5 µM | hit rate 0.3% among 340,000 | AID 602342, 2012;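 active means mean replicate activation score at least 90 and every replicate individually at or above 90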;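 further: higher luciferase means less miR-122 activity so hits act as miR-122 inhibitors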
# NR2E3 ag-2 – NR2E3 agonists in two-hybrid cells, primary screen, cell-based, luminescence, CHO-S, Gal4-NCOR/VP16-NR2E3 | luciferase | Photoreceptor-specific nuclear receptor (Homo sapiens), Q9Y5X4 | hit rate 0.35% among 360,000 | AID 602229, 2012 | inhibition of corepressor binding, % at 3.98 µM;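 active means inhibition above the mean of all tested compounds plus 3 SD, cut at about 70% in these data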;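 further: 0% = DMSO with NR2E3 transfected cells and 100% = cells lacking NR2E3 construct; higher means lower luciferase signal from less NR2E3 corepressor binding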
# Jurkat NFkB conf – PMA/ionomycin-induced NF-kB reporter inhibitors, Jurkat retest, confirmation, T-cell NF-kB inhibitor project, cell-based, luminescence, single concentration; shares compounds with Jurkat NFkB inh; Jurkat NF-kB luciferase, 16 h; inhibition, % at 4 µM; hit rate 27% among 2,700;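 active means inhibition reaching about 45% at 4 µM in either replicate, limit read from the data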;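 further: plate controls were PMA/ionomycin stimulated DMSO wells for no effect and unstimulated DMSO wells for full effect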
# * = called active by the depositor; / = no result shown; [ ] = remark or other dose. Shown are actives, neighbours in structure and some others; about 2.2% of the full set was active somewhere.
SMILES,NR2E3 ag-1,697 NFkB inh,FGF22 binding,Jurkat NFkB inh,miR-122 sensor,NR2E3 ag-2,Jurkat NFkB conf
Cc1cc(C)c(NN=c2c(=O)c3ccccc3c2=O)c(C)c1,5,-133,/,-190,-2,12,-62
Cc1cc(C)cc(NC(=S)Nc2ccc(Cl)c(Cl)c2)c1,4,22,1,-8,0,-9,/
CCOc1ccc(C(=O)NC(=S)Nc2cccc(S(=O)(=O)NC3=NCCC3)c2)cc1,-2,5,0,60*,/,-48,34
CC1C(=O)N(Cc2cn(CC3CCCCC3)nn2)CCS(=O)(=O)N1Cc1ccc(-c2ccc(Cl)c(Cl)c2)cc1 (stereo not given),/,/,41,/,-8,5,/
O=c1oc2ccccc2cc1-c1cn2ccccc2n1,1,-144,0,-17,7,-59,/
Cc1ccc(N(C)S(=O)(=O)c2ccc(-c3cc(C)no3)s2)cc1,0,-47,0,51*,81,-7,20
CCC(=O)N(C)C[C@@H]1Oc2cc(C#CC(C)C)ccc2S(=O)(=O)N([C@H](C)CO)C[C@@H]1C,/,/,0,/,-5[16.7 µM],/,/
CC=Cc1ccc2n(c1=O)C[C@H]1[C@H](CO)[C@@H](C(=O)NCCc3cn(C)cn3)[C@@H]2N1C(=O)C1CC1 (mixture of isomers),/,/,0,/,0[16.7 µM],/,/
CCOC(=O)C1=C(C)NC2=C(C(=O)CC(c3cccs3)C2)C1c1cccs1 (stereo not given),2,-28,/,60*,95*,-99,5
CN(C)c1ccc(C2C=C(c3ccc(Cl)cc3OC(F)F)Nc3ncnn32)cc1 (stereo not given),0,2,/,61*,/,-15,15
COc1cccc(-c2cc(C(=O)Nc3cc(C)n(Cc4ccc(Cl)cc4)n3)no2)c1,-1,28,0,61*,-12,0,42
N#C[C@H]1[C@@H](c2ccccc2-c2cccc(F)c2)[C@@H](CO)N1C(=O)Cc1cccnc1,/,/,0,/,/,/,/
Cc1ccc(N/N=C(\C#N)C(=N)N2CCCCCC2)cc1,0,-148,0,-185,/,-112,-90
CNC[C@@H]1OCCCC[C@@H](C)Oc2ccc(NC(=O)Nc3ccc4c(c3)OCO4)cc2C(=O)N([C@@H](C)CO)C[C@H]1C,/,/,0,/,2[16.7 µM],/,/
O=C(CSc1ncn[nH]1)Nc1ncc(C(F)(F)F)cc1Cl,-2,9,0,-11,/,10,/
O=C(O)CCC(=O)/C=C/c1ccccc1,2,11,0,-4,-3,-24,/
CCOC(=O)N/N=C/c1c(C)nn(-c2cccc(C(F)(F)F)c2)c1Cl,-2,-44,/,51*,/,-55,46
COc1ccc2c3c([nH]c2c1)[C@H](CO)N(C(=O)c1ccc(F)cc1)CC31CCN(C(=O)Nc2cccc(F)c2)CC1,/,/,0,/,/,/,/
N#CCC(CNc1ncc(C(F)(F)F)cc1Cl)OC(=O)c1ccc(Cl)cc1Cl (stereo not given),2,-5,0,70*,/,-4,11
O=C(C[C@@H]1CC[C@@H](NC(=O)Cc2ccccn2)[C@@H](CO)O1)NCCc1ccccc1,/,/,0,/,/,/,/
O=C(N[C@H]1CC[C@H](CCNS(=O)(=O)c2ccc(F)cc2)O[C@@H]1CO)C1CC1,/,/,0,/,/,/,/
c1ccc(-c2nc(-c3ccc(-c4ccon4)s3)no2)cc1,2,-173,0,-127,4,-59,/
COCc1nc2sc3c(c2c(=O)[nH]1)CCCC3,6,-31,/,-7,/,-12,/
Cc1ccc(NC(=O)C2=C(c3ccccc3)S(=O)(=O)CCS2(=O)=O)cc1,4,-79,0,63*,/,16,34
Cc1nc(-c2cc(-c3ccc(Cl)cc3)no2)cs1,-2,-155,0,-103,/,-88,/
SMILES,NR2E3 ag-1,697 NFkB inh,FGF22 binding,Jurkat NFkB inh,miR-122 sensor,NR2E3 ag-2,Jurkat NFkB conf
C[C@H]1CN([C@@H](C)CO)C(=O)c2cc(NC(=O)Nc3ccc4c(c3)OCO4)ccc2O[C@@H]1CN(C)S(=O)(=O)c1cccs1,/,/,0,/,-1[16.7 µM],/,/
C[C@@H]1CCCCO[C@H](CN(C)S(=O)(=O)c2ccc(Cl)cc2)[C@H](C)CN([C@@H](C)CO)C(=O)c2cc(NS(=O)(=O)c3ccccc3)ccc2O1,/,/,0,/,/,/,/
Cn1ncc2c(NCc3ccccc3)ncnc21,0,9,0,-5,-4,1,/
Cc1ccc(CN=C2Nc3ccccc3CS2)cc1,-3,-208,/,-171,-9,-99,-80
Cc1ccc2nc(-c3ccc(NC(=O)Cc4cccs4)cc3)[nH]c2c1,5,-115,1.8*,-170,-1,-108,-119
CCC(=O)NC(C)c1cc(Cl)c2cccnc2c1O (stereo not given),2,-1,0,-5,/,-43,/
O=C(C[C@H]1CC[C@@H]2[C@H](COC[C@@H](O)CN2C(=O)c2ccccc2)O1)NCc1cccc(F)c1,/,/,0,/,-7[16.7 µM],/,/
C[C@H]1CN([C@@H](C)CO)C(=O)c2cc(NS(=O)(=O)c3ccc(F)cc3)ccc2O[C@H]1CN(C)Cc1ccncc1,/,/,0,/,3[16.7 µM],/,/
CCc1ccc(NC(=O)c2noc3c2CCCCC3)cc1,1,-224,/,-245,-1,-96,-146
CO[C@@H]1CN(C)C(=O)c2ccc(NC(=O)NC3CCCCC3)cc2OC[C@@H](C)N(CC2CCOCC2)C[C@H]1C,/,/,0,/,/,/,/
O=C(c1ccc(F)cc1)N1CC(=O)N2[C@H](CO)[C@@H](c3ccc(-c4cccnc4)cc3)[C@H]2C1,/,/,0,/,/,/,/
CO[C@@H]1CN(C)C(=O)c2cc(NC(=O)C3CC3)ccc2OC[C@H](C)N(C(=O)c2ccccn2)C[C@H]1C,/,/,/,/,-9[16.7 µM],/,/
CC1=Nc2cc(C(=O)NCCCOC(C)C)ccc2Sc2ccc(C)cc21,2,1,0,64*,89,22,32
CNC[C@H]1OCCCC[C@@H](C)Oc2ccc(NC(=O)NC3CCCCC3)cc2C(=O)N([C@@H](C)CO)C[C@H]1C,/,/,/,/,-6[16.7 µM],/,/
C/C=C/c1ccc2c(c1)O[C@H](CN(C)C(=O)c1ccncc1)[C@@H](C)CN([C@@H](C)CO)S2(=O)=O,/,/,0,/,-1[16.7 µM],/,/
COc1ccccc1NC(=O)N1CCCCN2[C@@H](CO)[C@H](c3ccc(-c4cccc(F)c4)cc3)[C@@H]2C1,/,/,0,/,-4[16.7 µM],/,/
Cc1cccc(NC(=O)Nc2ccc3c(c2)C(=O)N(C)[C@H]2CC[C@H](CC(=O)O)O[C@@H]2CO3)c1,/,/,1,/,-3[16.7 µM],/,/
CC1=CC(=O)C(C(C)C)=C/C1=N/OS(=O)(=O)c1ccccc1,-6,-82,-1,81*,-30,8,0
C/C(=N\OCc1cccc(C(=O)O)c1)c1ccc(Cl)cc1,-3,13,0,62*,-8,-221,38
COc1ccc(S(=O)(=O)Nc2ccc3c(c2)C(=O)N([C@H](C)CO)C[C@H](C)[C@@H](CN(C)C(=O)c2ccccc2)OCCCC[C@@H](C)O3)cc1,/,/,-1,/,7[16.7 µM],/,/
